According to paper PMC10795152 (ACS Omega, 2024):

Assays:
EGFR^L858R/T790M/C797S = EGFR^L858R/T790M/C797S (Homo sapiens, UniProt P00533, C797S/L858R/T790M); assay: In vitro enzymatic activity assay; format: biochemical
Method in brief: (§1)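 Reaction mix: 40 mM Tris pH 7.4, 10 mM MgCl2, 0.1 mg/mL BSA, 1 mM DTT, 10 μM ATP, 25 ng kinase and 0.2 mg/mL poly(Glu,Tyr) substrate. Test compound diluted in 10% DMSO before addition, giving 1% DMSO final. Residual ATP read by luminescence, with signal inverse to kinase activity. IC50 from nonlinear regression of normalized dose–response data.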

EGFR^Del19/T790M/C797S = EGFR^Del19/T790M/C797S (Homo sapiens, UniProt P00533, C797S/DEL746-750/T790M); assay: In vitro enzymatic activity assay; format: biochemical
Method in brief: as §1

- IC50 (EGFR^L858R/T790M/C797S): 1220 ± 31 nM
- IC50 (EGFR^Del19/T790M/C797S): 1430 ± 22 nM
Compound: Oc1ccccc1-c1nc(NCCN2CCNCC2)c2ccccc2n1 [4a, 2-(4-((2-(Piperazin-1-yl)ethyl)amino)quinazolin-2-yl)phenol]
